Legend:
Raji = test: Cytotoxicity against human Raji cells by MTT assay; format: functional, cell-based
Summary of the method: (§1)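 Cells grown in RPMI 1640 with 1% glutamine, 1% penicillin/streptomycin and 10% fetal calf serum, then exposed to the sesquiterpenes. Viability was read by MTT. Bone marrow came from three healthy volunteers who gave informed consent. Camptothecin was the positive control for Raji.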

[1] = Cytotoxicity against human bone marrow cells by MTT assay; format: cell-based; settings: Bone marrow cell; summary of the method: as §1
[2] = Cytotoxicity against mouse dasatinib-resistant DA1-3b cells carrying pCDNA3-p210BCR/ABL plasmid by MTT assay; format: functional, cell-based; summary of the method: as §1
K562 = test: Cytotoxicity against human imitinib-resistant K562 cells by MTT assay; format: functional, cell-based; summary of the method: as §1
[3] = Mus musculus, DA1-3b, read-out: IC50
[4] = Homo sapiens, K562, read-out: IC50

Compound | IC50 (Raji) | IC50 [1] | IC50 [2, 3] | IC50 (K562; [4]) | IC50 ([2]; da1-3b) | IC50 (K562; k562)
C/C1=C\[C@H](OC(=O)c2ccc(O)cc2)[C@H](C(C)C)CC/C(C)=C/CC1 | 20.9 µM | > 50 µM | 24.7 µM | 25.3 µM | – | –
COc1cc(C(=O)O[C@H]2/C=C(\C)CC/C=C(\C)CC[C@H]2C(C)C)ccc1O | – | – | – | – | Not Active | Not Active
CC[C@@]1(O)C(=O)OCc2c1cc1n(c2=O)Cc2cc3ccccc3nc2-1 [CAMPTOTHECIN] | 1 µM | – | 0.03 µM | 0.002 µM | – | –
C/C1=C/[C@H](O)C(C)(C)CCC/C(C)=C/C[C@H]1OC(=O)c1ccc(O)cc1 [JUNIFERDIN] | – | – | 23.7 µM | > 50 µM | – | –
CC(=O)O[C@H]1/C=C(/C)[C@H](OC(=O)c2ccc(O)cc2)C/C=C(\C)CCCC1(C)C [JUNIFERININ] | 13 µM | 30.7 µM | 18.6 µM | 33 µM | – | –
COc1cc(C(=O)O[C@@H]2C/C=C(\C)CCCC(C)(C)[C@@H](O)/C=C\2C)ccc1O [JUNIFERIN] | – | – | 29 µM | > 50 µM | – | –
C/C=C(/C)C(=O)O[C@@H]1C/C=C(\C)CCCC(C)(C)[C@@H](O)/C=C\1C [LYCIFERIN A] | – | – | – | – | Not Active | Not Active
C/C=C(/C)C(=O)O[C@@H]1C/C=C(\C)CCCC(C)(C)[C@@H](OC(C)=O)/C=C\1C [LYCIFERIN B] | – | – | 45 µM | > 50 µM | – | –
C/C1=C/[C@H](O)C(C)(C)CCC/C(C)=C/C[C@H]1OC(=O)c1ccccc1 [LYCIFERIN C] | – | – | – | – | Not Active | Not Active
CC(=O)O[C@H]1/C=C(/C)[C@H](OC(=O)c2ccccc2)C/C=C(\C)CCCC1(C)C [LYCIFERIN D] | – | – | 45 µM | > 50 µM | – | –
COc1cc(C(=O)O[C@@H]2C/C=C(\C)CCCC(C)(C)[C@@H](OC(C)=O)/C=C\2C)ccc1O [LYCIFERIN E] | – | – | 20.1 µM | 41.5 µM | – | –
C=C1/C=C/C(C)(C)[C@H](OC(=O)c2ccc(O)c(OC)c2)CC/C(C)=C/CC1 [VANILLOYL FERVANOL] | – | – | – | – | Not Active | Not Active

Source: ChEMBL document CHEMBL1157097, “Humulane and germacrane sesquiterpenes from Ferula lycia” (J Nat Prod, 2010)
